PRMT1 inh: blocks human protein arginine methyltransferase 1; recombinant PRMT1, activity-based probe fluorescence polarization; actives 1.3% (n = 370,000); inhibition, % at 2.79 µM; Q99873;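 active means inhibition above about 21% made by adding two undisclosed values, limit read from the data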
LEDGF integ inh: blocks HIV-1 LEDGF/p75-dependent DNA integration; inhibition, % at 3.7 µM; AID 743269; actives 0.64% (n = 370,000); TR-FRET IN-LEDGF/p75 DNA integration, Eu/Cy5;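 active means inhibition above the screen-wide mean plus 3 SD, cut at about 13% in these data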;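 further: signal is the Cy5 over europium emission ratio at 671 and 618 nm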
ABHD5-PLIN5 inh: ABHD5-PLIN5 protein interaction inhibition; Split G. princeps luciferase complementation, luminescence, 4 h; inhibition, % at 4 µM; actives 0.78% (n = 360,000); AID 602281;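 active means inhibition above the mean inhibition across every tested compound plus 3 SD, cut at about 22% in these data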
Target sequence (Q00G26 whole entry, looked up): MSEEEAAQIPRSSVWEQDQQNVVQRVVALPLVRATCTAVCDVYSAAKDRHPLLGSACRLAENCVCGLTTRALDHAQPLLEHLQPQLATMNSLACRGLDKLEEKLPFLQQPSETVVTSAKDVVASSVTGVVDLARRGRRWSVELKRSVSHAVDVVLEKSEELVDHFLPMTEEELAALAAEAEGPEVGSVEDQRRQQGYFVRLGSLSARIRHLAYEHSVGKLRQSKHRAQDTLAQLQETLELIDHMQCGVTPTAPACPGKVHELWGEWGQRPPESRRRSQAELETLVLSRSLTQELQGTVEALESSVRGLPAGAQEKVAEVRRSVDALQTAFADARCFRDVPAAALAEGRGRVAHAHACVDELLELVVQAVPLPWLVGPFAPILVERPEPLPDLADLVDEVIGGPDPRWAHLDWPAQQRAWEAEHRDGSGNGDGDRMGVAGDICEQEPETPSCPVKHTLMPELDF
Target sequence (Q8WTS1 whole entry, looked up): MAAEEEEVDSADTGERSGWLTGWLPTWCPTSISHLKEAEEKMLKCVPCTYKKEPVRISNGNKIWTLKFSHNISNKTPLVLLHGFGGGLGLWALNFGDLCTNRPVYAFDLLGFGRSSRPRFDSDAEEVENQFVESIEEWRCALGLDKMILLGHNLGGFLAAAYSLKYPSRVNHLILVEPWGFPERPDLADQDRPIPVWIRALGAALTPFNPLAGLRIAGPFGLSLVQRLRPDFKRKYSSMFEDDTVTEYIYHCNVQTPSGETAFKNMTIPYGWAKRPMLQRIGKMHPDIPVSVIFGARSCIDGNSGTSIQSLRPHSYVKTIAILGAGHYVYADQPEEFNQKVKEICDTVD
UHRF1 MBD2 ctr: UHRF1 methyl-DNA binding inhibition. Q96T88. inhibition, % at 4.4 µM. UHRF1 binding to methylated oligo, TR-FRET. AID 687016. actives 0.75% (n = 370,000); in the data active means inhibition above about 21%;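 further: UHRF1 SRA domain binding a hemimethylated CpG hairpin DNA probe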
MBD2 DNA inh: blocks human MBD2 binding to methylated DNA | TR-FRET, MBD2 binding to methylated oligonucleotide | inhibition, % at 4.4 µM | actives 0.31% (n = 370,000) | AID 686964; in the data active means inhibition above about 13%
RBBP9 inh: blocks human serine hydrolase RBBP9. O75884. recombinant RBBP9, FP-Rh probe fluorescence polarization. inhibition, % at 7.94 µM. actives 0.2% (n = 220,000). AID 1515;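 active means inhibition above the campaign mean of all tested compounds plus 3 SD, cut at about 14% in these data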
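System: RBBP9 protein / Buffer or medium: Tris/NaCl buffer pH 8.0 with 0.1% Pluronic / Probe or stimulus: Serine-hydrolase probe FP-Rh, 375 nM pre-mixing / Dosing: 7.94 µM single dose, 0.794% DMSO / Times: enzyme-compound preincubation 30 min, then probe labeling 45 min, 25 °C / Technique: fluorescence polarization (mP), excitation 525 nm, emission 598 nm / Replication: singlicate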
PRMT1 inh conf: PRMT1 (human) inhibition, FP confirmation. inhibition, % at 2.79 µM. AID 687036. recombinant His-PRMT1, activity-based probe fluorescence polarization. actives 42% (n = 3,300). shares compounds with PRMT1 inh;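 active means mean inhibition across replicates above the hit cutoff derived for the earlier primary screen, cut at about 22% in these data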
Large screens that a line does not name were inactive (follow-up assays come after a bar, where shown). Rows were chosen to be rich in hits. Some 3.1% of all compounds tested hit in one or more screens of this group.

CCOC(=O)[C@H]1[C@H]2COc3ccccc3[C@@H]2N2C(=O)CN(Cc3ccc(C)cc3)C(=O)[C@@]12C	PRMT1 inh 50.2 (no result: RBBP9 inh) | PRMT1 inh conf inactive
CN1CC=C2C(C#N)=C(N)C(C#N)(C#N)[C@H](c3cccc(Cl)c3)C2C1 (stereo partly drawn)	PRMT1 inh 26 | PRMT1 inh conf inactive
CN1CCCC(OC(=O)c2ccc(S(=O)(=O)N(C)C)cc2)C1 (stereo not drawn)	PRMT1 inh 34 (no result: RBBP9 inh) | PRMT1 inh conf inactive
Cc1cccc(N2CCN(C(=O)c3ccc4ncsc4c3)CC2)c1C	PRMT1 inh 38 | PRMT1 inh conf inactive
CCC(CO)n1c(SCc2cc(=O)oc3cc(C)ccc23)nc2ccccc2c1=O (stereo not drawn)	PRMT1 inh 77 | PRMT1 inh conf 67
O=c1cccc2n1Cc1cc3ccccc3nc1-2	none
CCC(C(=O)Nc1ccccc1N1CCCC1)c1ccccc1Cl (stereo not drawn)	none (no result: ABHD5-PLIN5 inh, RBBP9 inh)
CCCCNC(=O)O[C@H]1CC[C@@]23CCCN2C(=O)CCC[C@H]3C1	none (no result: ABHD5-PLIN5 inh, RBBP9 inh)
CC(C)Nc1nc(NCCN2CCNC2=O)c2sccc2n1	PRMT1 inh 40 (no result: RBBP9 inh) | PRMT1 inh conf inactive
CCOC(=O)C1CCCN(C2CC(=O)N(c3cccc(C)c3)C2=O)C1 (stereo not drawn)	PRMT1 inh 63 | PRMT1 inh conf inactive
Cc1ccc(C2NCCS2)cc1 (stereo not drawn)	PRMT1 inh 32 | PRMT1 inh conf inactive
O=C(NCCC1=CCCCC1)C1CCN(S(=O)(=O)c2ccccc2[N+](=O)[O-])CC1	none (no result: ABHD5-PLIN5 inh, RBBP9 inh)
COc1ccc(S[C@]2(C(=O)N3CCOCC3)CC(=O)N(C(=O)C3CC3)[C@@H]2c2ccc(OC)cc2)cc1	PRMT1 inh 36 (no result: ABHD5-PLIN5 inh, RBBP9 inh) | PRMT1 inh conf 27
COc1ccc(CCNC(=O)c2cnn3c(C(F)F)cc(C)nc23)cc1OC	PRMT1 inh 30 | PRMT1 inh conf inactive
COC(=O)C/C=C/[C@@H](C)[C@H](NC(=O)OCC(Cl)(Cl)Cl)c1ccc(-c2ccccc2)cc1	none (no result: ABHD5-PLIN5 inh, RBBP9 inh)
CCCOc1ccc(N2C(=O)CC(N3CCCC(C(=O)N4CCCC4)C3)C2=O)cc1 (stereo not drawn)	PRMT1 inh 39 | PRMT1 inh conf inactive
Cc1ccc(-c2nn(-c3cccc(F)c3)cc2CN(Cc2nccn2C)C(C)C)o1	PRMT1 inh 41 | PRMT1 inh conf inactive
Nc1c(C(=O)N2CCCC2)sc2nc(-c3ccccc3)ccc12	PRMT1 inh 34 | PRMT1 inh conf inactive
CCC(C)NC(=O)C1CCCN(S(=O)(=O)c2ccc3c(c2)CC(C)N3C(C)=O)C1 (stereo not drawn)	PRMT1 inh 26 (no result: RBBP9 inh) | PRMT1 inh conf inactive
COC(=O)[C@]12C[C@H](CC(=O)NCc3cccc(C(F)(F)F)c3)C(=O)N(CCC3=CCCCC3)C1=C[C@H](COCc1ccccc1)O[C@@H]2C	none (no result: ABHD5-PLIN5 inh, RBBP9 inh)
c1ccc(-c2cccc(CNc3nc(-c4ccccn4)nnc3-c3ccccc3)c2)cc1	none (no result: ABHD5-PLIN5 inh, RBBP9 inh)
COc1ccc(NCc2nnc(SCC(=O)Nc3cccc(C)c3)o2)cc1	PRMT1 inh 37 | PRMT1 inh conf 29
COC(=O)Cc1nnn2c1[C@@H](C)[C@@H](c1ccccc1Br)OC[C@@H]2c1ccccc1	none (no result: ABHD5-PLIN5 inh, RBBP9 inh)
CCOC(=O)C1=C(C)Nc2nc(=S)[nH]n2C1c1ccc(Cl)cc1 (stereo not drawn)	PRMT1 inh 28.7 | PRMT1 inh conf 24.8
Cc1ccc(CSc2ccc(-c3ccco3)nn2)cc1	PRMT1 inh 33 | PRMT1 inh conf inactive
O=CN(/C=C1\Sc2ccccc2C1=O)Cc1ccccc1	PRMT1 inh 56 | PRMT1 inh conf inactive
CCC(C)N(C(=O)c1oc(=O)c2ccccc2c1-c1ccc(C)cc1)C(C)CC (stereo not drawn)	none (no result: ABHD5-PLIN5 inh, RBBP9 inh)
O=C(C1CCN(C2CC(=O)N(c3cccc(Cl)c3)C2=O)CC1)N1CCCCCC1 (stereo not drawn)	PRMT1 inh 29 | PRMT1 inh conf inactive
COC(=O)C[C@H]1CC[C@H]2[C@H](COc3ccc(NS(=O)(=O)c4cccc(OC)c4)cc3C(=O)N2C)O1	none (no result: ABHD5-PLIN5 inh, RBBP9 inh)
Fc1ccc(CSc2nnc3ccccn23)c(Cl)c1	PRMT1 inh 46 | PRMT1 inh conf inactive
COc1ccc(OC)c(CN2C(=O)CCCC2(C)c2nnnn2C2CCCC2)c1 (stereo not drawn)	none (no result: ABHD5-PLIN5 inh, RBBP9 inh)
Cc1cc(C(=O)N/N=C/c2cccc(OC(=O)c3cccc(Br)c3)c2)n[nH]1	none (no result: RBBP9 inh)
Fc1cccc(Cl)c1CSc1nnc2ccccn12	none
COc1ccc(N2CCN(CCCNC(=O)Cc3ccc(C(F)(F)F)cc3)CC2)cc1	none (no result: ABHD5-PLIN5 inh, RBBP9 inh)
Cc1cc(-c2nc(-c3ccc(C(C)(C)C)cc3)no2)no1	none
C[C@H]1Cn2cnc(C(=O)N3CCN(c4ccccc4)CC3)c2C(=O)N1	none (no result: ABHD5-PLIN5 inh, RBBP9 inh)
COc1ccc(Br)cc1/C=N/NC(=O)c1ccco1	none
CN1C=CC2=C(C#N)C(N)C(C#N)(C#N)[C@H](c3ccccc3)[C@H]2C1 (stereo partly drawn)	PRMT1 inh 26 | PRMT1 inh conf inactive
NC(N)=NS(=O)(=O)c1ccc(NC(=S)NC(=O)/C=C/c2ccco2)cc1	none
CCOc1ccc(N2C(=O)CC(N3CCC(NC(=O)Nc4ccccc4)CC3)C2=O)cc1 (stereo not drawn)	PRMT1 inh 64 | PRMT1 inh conf inactive
O=C(CSc1ccc(-c2ccco2)nn1)NCc1ccc(Cl)cc1	PRMT1 inh 44 | PRMT1 inh conf inactive
COC[C@H]1CCCN1c1ccc2c(c1)O[C@H](C)CCN(C1CC1)S2(=O)=O	none (no result: ABHD5-PLIN5 inh, RBBP9 inh)
N[C@H](C(=O)Nc1ccc(Cl)cc1C(=O)c1ccc[nH]1)c1ccccc1	none (no result: ABHD5-PLIN5 inh, RBBP9 inh)
Oc1ccc(CNc2ccccn2)c2cccnc12	none (no result: ABHD5-PLIN5 inh, RBBP9 inh)
CCC(=O)OCCNc1cc(Sc2nc3ccccc3s2)c2nonc2c1[N+](=O)[O-]	PRMT1 inh 68 | PRMT1 inh conf 76
O=C(CSCc1ccco1)c1cccs1	PRMT1 inh 25.2 | PRMT1 inh conf 70.4
Cc1nn(-c2ccccc2)c2c1C(c1ccc(Br)s1)C(C#N)=C(N)O2 (stereo not drawn)	none (no result: PRMT1 inh, LEDGF integ inh, UHRF1 MBD2 ctr, MBD2 DNA inh)
CCOc1ccc(-n2c(SCC(=O)c3ccc4ccccc4c3)nnc2-c2ccco2)cc1	PRMT1 inh 46 (no result: ABHD5-PLIN5 inh, RBBP9 inh) | PRMT1 inh conf inactive
Cc1ccc(C)c(C(=O)CSc2n[nH]c(C)n2)c1	PRMT1 inh 26 | PRMT1 inh conf 47
O=C1NCCN1CCNc1nc(NCc2ccccc2)nc2ccsc12	none (no result: RBBP9 inh)
COc1cccc(N(C)C(=O)[C@@H](C)[C@@H](O)c2ccc(Cl)cc2)c1	none (no result: ABHD5-PLIN5 inh, RBBP9 inh)
Cc1cc(/C=N/NC(=O)c2ccncc2)c(C)n1-c1ccccc1	none

From PubChem BioAssay
